Rows were chosen to be rich in hits. Some 2% of all compounds tested hit in one or more screens of this group.
STAT1 blocker: STAT1 signaling inhibitors, primary screen, cell-based, HTS, luciferase reporter; NIH 3T3 STAT1-luciferase reporter, IFN-gamma, luminescence; inhibition, % at 5.5 µM; 200,000 compounds, 0.35% hits; AID 920, 2007;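 active = inhibition above a set limit, the mean inhibition across all tested compounds plus 3 SD, cut at about 34% in these data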;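 note: 0% = IFN-gamma with DMSO and 100% = IFN-gamma with 300 µM nifuroxazide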
HSP90 inh: HSP90 inhibitors, primary screen, cell lysate, luminescence | Heat shock protein HSP 90 (rabbit reticulocyte lysate; luciferase refolding) | Rabbit reticulocyte lysate, luciferase refolding luminescence, 3 h | inhibition, % at 5.6 µM | 290,000 compounds, 0.91% hits | AID 1789, 2009;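 active = inhibition above the screen-wide mean plus 3 SD, computed separately per campaign, cut at about 16% in these data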;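 note: 0% = DMSO wells and 100% = 60 µM geldanamycin wells; inhibitors lower the luminescence because luciferase stays unfolded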
STAT3 inh: IL-6 driven STAT3 reporter inhibitors, primary screen, U3A cells, luciferase, luminescence, MLSCN library; IL-6 STAT3-luciferase reporter; host cell line lacks STAT1; inhibition, % at 5.5 µM; 190,000 compounds, 0.89% hits; AID 862, 2007;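 active = inhibition above the mean inhibition across all screened compounds plus 3 SD, cut at about 44% in these data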;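 note: 0% = DMSO only wells and 100% = 100 µM nifuroxazide control wells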
STAT3 activator: IL-6 driven STAT3 reporter potentiators, primary screen, U3A cells, luciferase, luminescence, MLSCN library | 190,000 compounds, 0.91% hits | IL-6 STAT3-luciferase reporter; 100% = signal with IL-6 EC80 alone | activation (% of control), % at 5.6 µM;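 active = activation above the screen-wide mean of compound activation plus 3 SD, cut at about 130% in these data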;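 note: 0% = background luminescence of wells with medium and substrate only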
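Material: STAT1-lacking human U3A cells, STAT3 luciferase reporter | Benchmarks: IL-6-only wells as 100% reference | Probe or stimulus: IL-6 (33 ng/mL) | Timing: Compound 1 h, then IL-6 6 h at 37 °C | Detection: Luminescence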
HSP90 inh confirm: HSP90 inhibitors, confirmation, cell lysate, luminescence; inhibition, % at 5.9 µM; 2,300 compounds, 64% hits; shares compounds with HSP90 inh; rabbit reticulocyte lysate, luciferase refolding luminescence, 3 h; AID 1846, 2009; in the data active = inhibition above about 18%;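 note: 0% = vehicle wells and 100% = reference inhibitor wells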
luciferase ctr: firefly luciferase inhibitors, HSP90 counter-screen, confirmation, artefact control for HSP90 inhibitor project, biochemical, luminescence, triplicate | shares compounds with HSP90 inh | purified native firefly luciferase | inhibition, % at 5.9 µM | 2,300 compounds, 48% hits;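 active = inhibition above the mean inhibition of all tested sample wells plus 3 SD, cut at about 10% in these data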;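 note: 0% = DMSO with luciferase and 100% = wells lacking luciferase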
Target sequence (P08659 whole entry, looked up): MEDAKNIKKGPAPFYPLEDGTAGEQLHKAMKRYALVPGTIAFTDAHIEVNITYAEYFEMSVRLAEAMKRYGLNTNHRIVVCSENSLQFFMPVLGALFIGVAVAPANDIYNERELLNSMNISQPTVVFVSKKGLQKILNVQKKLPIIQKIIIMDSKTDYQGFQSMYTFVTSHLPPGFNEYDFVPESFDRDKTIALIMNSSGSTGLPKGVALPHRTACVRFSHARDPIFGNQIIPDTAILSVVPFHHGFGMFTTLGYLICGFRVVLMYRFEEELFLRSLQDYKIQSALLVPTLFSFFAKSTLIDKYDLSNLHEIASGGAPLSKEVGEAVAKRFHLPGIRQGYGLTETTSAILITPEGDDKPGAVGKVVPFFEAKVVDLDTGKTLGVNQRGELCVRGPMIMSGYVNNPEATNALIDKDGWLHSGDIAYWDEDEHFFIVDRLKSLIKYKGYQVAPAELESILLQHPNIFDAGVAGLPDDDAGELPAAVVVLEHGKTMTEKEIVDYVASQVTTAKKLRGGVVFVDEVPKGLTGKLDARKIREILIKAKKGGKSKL
The depositor's hits bear a star; · = not tested or not shown.

SMILES | STAT1 blocker | HSP90 inh | STAT3 inh | STAT3 activator | HSP90 inh confirm | luciferase ctr
Cc1ccc(-n2nc3c(c2NC(=O)c2ccc4c(c2)OCO4)CS(=O)(=O)C3)c(C)c1 | · | 0 | · | · | · | ·
COc1ccc(NC(=O)c2cc(-c3ccco3)on2)c(OC)c1 | · | 3 | · | · | · | ·
CN(C)c1ccc(/C=C/c2cc[n+](C)cc2)cc1 | 17 | 2 | 18 | 83 | · | ·
COc1ccc2c(=O)c3c(=O)n(-c4ccccc4)c(-c4ccc(C)cc4)nc3oc2c1 | · | -1 | · | · | · | ·
COc1cccc(NC(=O)c2cc3ccccc3o/c2=N\O)c1 | · | 48* | · | · | 66* | 63*
O=C(c1ccco1)[C@@H]1[C@@H]2C(=O)N(c3ccc(F)cc3)C(=O)[C@@H]2[C@H]2C=Cc3ccccc3N21 | 14 | 2 | -4 | 109 | · | ·
CN(C)c1ccc(N=Nc2nc3ccccc3n2C)cc1 | · | 21* | · | · | 19* | 93*
COCC(=O)Nc1ccc(N2CCN(c3ccccc3)CC2)c(F)c1 | · | 27* | · | · | -7 | -13
CN(C)CCCNC(=O)C1(O)c2cc(Br)ccc2NC(=O)N1c1c(F)cccc1F (configuration not stated) | · | 0 | · | · | · | ·
C[n+]1ccc(/C=C/c2cccs2)cc1 | · | 28* | · | · | 0 | -4
Nc1ccc2nc(-c3ccccc3)sc2c1 | 42* | 37* | 64* | 46 | 72* | 68*
O=C(O)c1ccc(N/N=C/c2ccc(-c3cc(Cl)ccc3Cl)o2)cc1 | · | 15 | · | · | · | ·
Cc1ccc(-c2cnn3c(N4CCOCC4)cc(C)nc23)cc1 | · | 40* | · | · | 48* | 53*
O=C(O)CSc1nnc(-c2ccc(Cl)cc2Cl)n1-c1ccc(Cl)cc1 | · | -3 | · | · | · | ·
COc1ccc(-c2csc(=NCCO)n2-c2ccccc2)cc1 | · | -5 | · | · | · | ·
O=C(Nn1c(SCc2cccc([N+](=O)[O-])c2)nc2ccccc2c1=O)c1ccccc1 | -56 | 7 | -18 | 121 | · | ·
Nc1nc2ccccc2n1CCOc1ccc(F)cc1 | · | 1 | · | · | · | ·
Cc1ccc2nc(SCC(=O)N3CCOCC3)[nH]c2c1 | -35 | 2 | 3 | 102 | · | ·
O=C(O)c1ccc(/C=N/Nc2ccc(F)cc2F)cc1 | -17 | 46* | -19 | 118 | 78* | 58*
CCn1cc(C(=O)N[C@H](C(=O)NCCN2CCOCC2)C(C)C)c(=O)c2cc3c(cc21)OCO3 | · | -5 | · | · | · | ·
C[n+]1cccc2c(Br)ccc([O-])c21 | · | 19* | · | · | 3 | -2
Cc1ccc(-c2nc(CS(=O)CC(=O)NCc3ccc4c(c3)OCO4)c(C)o2)cc1 (configuration not stated) | · | 1 | · | · | · | ·
Cc1nn(-c2ccccc2)c(Cl)c1/C=N/NC(=O)c1[nH]ncc1Br | · | 33* | · | · | 46* | 39*
Cc1cccc(C)c1OCC(=O)Nc1cccc(C(=O)O)c1 | 22 | 23* | 34 | 77 | 36* | 30*
COc1ccc(N(C(C)C(=O)Nc2ccc(S(=O)(=O)N3CCCCC3)cc2)S(C)(=O)=O)cc1 (configuration not stated) | · | 18* | · | · | -6 | -13
SMILES | STAT1 blocker | HSP90 inh | STAT3 inh | STAT3 activator | HSP90 inh confirm | luciferase ctr
CCN(CC)CCN(C(=O)c1ccc2ncsc2c1)c1nc2cc3c(cc2s1)OCO3 | · | 34* | · | · | 34* | 16*
COc1ccc(C(=O)O/N=C(\N)c2ccccc2)cc1 | · | 25* | · | · | 43* | 79*
CC(Nc1cccc2ccccc12)C(=O)N/N=C/c1ccc([N+](=O)[O-])cc1 (configuration not stated) | 8 | 4 | -11 | 113 | · | ·
COc1ccc(CCNC(=O)C2=CCN(S(=O)(=O)c3ccc(F)cc3)CC2)cc1OC | · | 3 | · | · | · | ·
CCn1cc(S(=O)(=O)NCc2ccc(OC)cc2)cn1 | · | -5 | · | · | · | ·
Cc1cccc(CN2CCc3c([nH]c4ccccc34)C2C(C)(C)C)n1 (configuration not stated) | · | 4 | · | · | · | ·
CN=c1scc(C)n1/N=C/c1ccc(O)cc1 | -16 | 5 | 25 | 85 | · | ·
COCCCn1c(SCC(=O)NC2CCCCC2)nc2ccccc2c1=O | · | -1 | · | · | · | ·
O=C(O)c1ccc(-c2ccccc2Cl)o1 | 3 | 28* | 2 | 100 | 30* | -20
O=C(Cc1ccccc1)NNc1ccc2ccccc2c1 | 14 | 39* | -15 | 116 | 5 | -3

Assay outcomes as filed in PubChem.
